High-throughput results (PubChem BioAssay)
Only some compounds are listed: those with a hit (about 1.4% of all), similar ones and a draw of the others.
thrombin 1536: human alpha-thrombin inhibitors, primary screen, counter-screen for coagulation protease inhibitor project, biochemical, 1536-well, fluorogenic AMC substrate; Prothrombin (Homo sapiens), P00734; Boc-VPR-AMC fluorogenic substrate cleavage; inhibition, % at 5 µM; 220,000 tested, 0.26% active;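 active = inhibition at or above 40%; inactive = inhibition below 40%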;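 also: 0% = enzyme with no compound and 100% = wells without enzyme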
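Assay system: human alpha-thrombin enzyme. Reagent: Boc-VPR-AMC substrate, 15 µM final. Compound dosing: one concentration per compound, 5 µM, with 0.2% DMSO. Incubation: room-temperature reaction. Technique: AMC fluorescence, 355/460 nm. Measure: % inhibition relative to enzyme controls and enzyme-free blanks.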
FXIa inh 1536: human FXIa protease inhibitors, primary screen, biochemical, 1536-well. purified FXIa, Boc-Glu-Ala-Arg-AMC fluorogenic substrate. 220,000 tested, 0.14% active. inhibition, % at 5 µM. Coagulation factor XI (Homo sapiens), P03951;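 active = inhibition of at least 40%; inactive = inhibition below 40%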;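 also: fluorescence of freed AMC excited at 355 nm; 0% = enzyme without compound and 100% = no enzyme blank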
hK5 inh: human KLK5 protease inhibitors, primary screen, biochemical, 1536-well; Kallikrein-5 (Homo sapiens), Q9Y337; recombinant hK5, fluorogenic AMC substrate cleavage; inhibition, % at 5 µM; 210,000 tested, 0.59% active;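 active = inhibition of 40% or more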;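 also: 0% = enzyme controls without compound and 100% = no-enzyme blanks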
Target sequence (Q9Y337 67-293 limits assumed): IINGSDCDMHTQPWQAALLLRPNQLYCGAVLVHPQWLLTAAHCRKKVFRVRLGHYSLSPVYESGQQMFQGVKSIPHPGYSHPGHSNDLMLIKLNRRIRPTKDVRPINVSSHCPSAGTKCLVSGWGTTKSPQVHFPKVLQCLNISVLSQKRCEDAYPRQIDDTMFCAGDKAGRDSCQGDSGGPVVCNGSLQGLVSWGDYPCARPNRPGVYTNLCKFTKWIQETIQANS
FXIIa inh: human FXIIa protease inhibitors, primary screen, biochemical, 1536-well; Coagulation factor XII (Homo sapiens), P00748; purified FXIIa, Boc-QGR-AMC fluorogenic substrate, 2 h; inhibition, % at 5 µM; 220,000 tested, 0.3% active; in the data active = inhibition above about 40%;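 also: 0% = enzyme with no compound and 100% = blank without enzyme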
Calpain2 inh: inhibitors of pig calpain II, primary screen, biochemical, fluorogenic peptide substrate, 1536-well | purified calpain II, 30 min | inhibition, % at 16 µM | 220,000 tested, 0.37% active | AID 1236, 2008;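 active = inhibition above about 50%, limit read from the data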
Active calls of the source: *; . = no result shown.

SMILES	thrombin 1536	FXIa inh 1536	hK5 inh	FXIIa inh	Calpain2 inh
CCCn1c(/N=C/c2ccc3c(c2)OCO3)nc2ccccc21	14	5	43*	12	9
NS(=O)(=O)c1ccc2c(c1)C1C=CCC1C(C1CC=CCC1)N2 (configuration not stated)	1	-2	2	12	7
CCc1cccc(CC)c1NC(=S)NCc1nc2ccccc2[nH]1	-1	-4	-18	7	0
Cn1c(=O)c(-c2ccccc2)c(O)c2ccccc21	-13	-2	-3	3	-7
CC1C(=O)NN=C1C(=O)N/N=C\c1ccc(O)cc1O (configuration not stated)	-6	-5	-13	3	-10
Nc1nc(SCn2nnc3ccccc3c2=O)n[nH]1	16	31	19	40*	32
O=C1N=C(c2ccccc2)S/C1=C\c1cccs1	61*	35	2	36	-89
CCOC(=O)C1CCCN(C(=O)CSc2ccc(NC(C)=O)cc2)C1 (configuration not stated)	-5	-4	-5	4	63*
O=C(NCc1ccccc1Cl)C1CCCN(c2nc3ccsc3c(=O)s2)C1 (configuration not stated)	-2	2	8	9	53*
CC(=O)Nc1c(C(=O)O)[nH]c2ccccc12	4	7	72*	18	-11
CCOc1ccc(CCNc2nc3c(c(=O)n(C)c(=O)n3C)n2CC)cc1OCC	-1	-15	5	11	-11
COC(=O)c1ccc(NC(=O)CCn2cccc2)cc1	-2	-2	-3	10	-18
CC(C)CN(C(=O)CSc1nnc(-c2ccco2)o1)c1c(N)n(Cc2ccccc2)c(=O)[nH]c1=O	-9	-5	-8	-1	-32
CCc1nnc(NS(=O)(=O)c2ccc(NC(=S)NC(=O)c3ccccc3)cc2)s1	-10	9	-19	9	23
CCOC(=O)CSc1nnc(CNC(=O)c2ccc(S(=O)(=O)N3CCCC3)cc2)n1C	48*	3	48*	4	37
CN(C)c1nc(Oc2ccc(=O)[nH]n2)nc(N2CCCCC2)n1	19	13	21	15	18
CCOC(=O)c1c(N)nn(C(C)=O)c1-c1ccccc1	3	-7	86*	-1	10
O=C(Nc1cccc(C(F)(F)F)c1)c1scc2c1OCCO2	0	0	.	8	-11
Cc1ccc(Cl)cc1N1CCN(C(=O)COc2ccc(S(=O)(=O)NC(C)C)cc2)CC1	20	17	46*	22	-12
Cc1ccc(O)c(-c2cc(-c3ccccc3C)[nH]n2)c1	9	4	50*	9	33
COCCNC(=S)NN=C1CCC(c2ccccc2)CC1 (configuration not stated)	-3	-3	-2	5	4
O=c1cc(-c2ccc([N+](=O)[O-])cc2)nc2cc(-c3ccc(Cl)cc3)[nH]n12	63*	16	48*	-3	-13
CC(C)(C)c1ccc(C(=O)Nc2cccc([N+](=O)[O-])c2)cc1	1	12	-8	13	50*
O=C(N/N=C/c1ccc(OCc2cnc(Cl)s2)cc1)c1ccncc1	50*	28	26	66*	25
CCOC(=O)C(=CNc1ccc(NC2=NCC(C)S2)cc1)C(=O)OCC (configuration not stated)	-8	1	-8	3	28
SMILES	thrombin 1536	FXIa inh 1536	hK5 inh	FXIIa inh	Calpain2 inh
COC(=O)CS(=O)(=O)c1nnc([C@H](Cc2ccccc2)NC(=O)OC(C)(C)C)o1	2	0	-5	42*	-14
Cn1c(=O)c2c(ncn2CC(=O)OCC(=O)NC2CCCc3ccccc32)n(C)c1=O (configuration not stated)	-1	-2	1	7	-65
CCNC(=S)N(Cc1cc2cccc(C)c2[nH]c1=O)C1CCCC1	4	6	-22	18	3
O=[N+]([O-])c1ccc(N2CCN(S(=O)(=O)c3ccc(Cl)cc3)CC2)cc1NCC1CCCO1 (configuration not stated)	3	10	-1	18	29
CCOC(=O)c1oc2ccccc2c1NC(=O)c1ccccc1OC	-12	1	60*	17	-31
CCOc1ccc(/C=N/NC(=S)NC2CC3CC2C2C=CCC32)cc1 (configuration not stated)	2	4	0	9	13
O=C1CC(c2ccccc2)Cc2nc(N3CCc4ccccc4C3)ncc21 (configuration not stated)	0	0	-13	12	54*
O=C(NNC(=O)c1ccncc1)Nc1ccc([N+](=O)[O-])cc1	0	0	1	8	12
COCCN(C(=S)Nc1cccc(C)c1C)C(C)c1ccco1 (configuration not stated)	-1	-6	-27	-9	33
CCCOc1ccc(C(=O)NC(C)C(=O)O)cc1 (configuration not stated)	3	18	-5	40*	1
CSc1sc(C(=O)NCC2CC2)cc1S(=O)(=O)C(C)C	0	2	3	15	-16
COc1cc2nc(=S)n3[nH]c(COc4ccccc4C)nc3c2cc1OC	17	12	45*	19	-24
O=C(c1cc(COc2c(F)cccc2F)on1)N1CCC(c2ccccc2Cl)C1 (configuration not stated)	0	3	.	8	55*
CSc1ccc(C(=S)N2CCN(Cc3ccccc3)CC2)cc1	3	-1	-2	15	13
CC1Cc2ccccc2N1C(=O)C1CCCCN1S(=O)(=O)c1ccccc1 (configuration not stated)	32	14	41*	31	28
CCn1c(COc2ccc(Cl)cc2)nnc1SC1CCc2ccccc2C1=O (configuration not stated)	-18	-2	-6	2	52*
CC(C)(C)c1ccc(C(=O)Nc2ccc(NC(=O)c3ccco3)cc2)cc1	0	11	99*	11	-152
COc1cc2c(cc1NC(=S)NC(=O)/C=C/c1ccc(OC)c(OC)c1)oc1ccccc12	-12	6	-21	2	29
CCOc1cc(/C=N/Nc2nc(Nc3ccccc3)nc(N3CCCCC3)n2)ccc1OCC(=O)O	-9	24	45*	19	-5
C/C(=N\NC(=S)NC1CCCCC1)c1cccc(C(F)(F)F)c1	-7	-5	-3	2	29
C=CCN(CC=C)c1ccc(N2C(=O)C3CCCCC3C2=O)cc1[N+](=O)[O-] (configuration not stated)	1	2	.	7	38
CC1CCC(NC(=O)C2c3ccccc3C(=O)N2Cc2cccs2)CC1 (configuration not stated)	17	4	44*	18	32
